Measurements taken from ChEMBL document CHEMBL2331329, “Synthesis and biological evaluation of 2-(alkoxycarbonyl)-3-anilinobenzo[b]thiophenes and thieno[2,3-b]pyridines as new potent anticancer agents” (J Med Chem, 2013).
Activity calls are given as the source filed them. No cut-off for these calls is given here.

Tests used:
HeLa [1] = assay: Cell cycle arrest in human HeLa cells assessed as accumulation at G2/M phase after 24 hrs by propidium iodide staining-based flow cytometry; assay type: functional
In short: (§1)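 Jurkat, HT-29 and HeLa cells in exponential growth (5 × 10^5 cells) treated 24 h at a range of concentrations. Fixed in ice-cold 70% ethanol, lysed with buffer containing RNase A and 0.1% Triton X-100, stained with propidium iodide. DNA content read by flow cytometry and the percentage of cells per cycle phase derived from DNA histograms.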

HT-29 [2] = assay: Cell cycle arrest in human HT-29 cells assessed as accumulation at G2/M phase after 24 hrs by propidium iodide staining-based flow cytometry; assay type: functional; in short: as §1
Jurkat [3] = assay: Cell cycle arrest in human Jurkat cells assessed as accumulation at G2/M phase after 24 hrs by propidium iodide staining-based flow cytometry; assay type: functional; in short: as §1
[4] = Selectivity ratio of IC50 for human CEM cells to IC50 for human PHA-stimulated PBL cells; assay type: ADME, cell-based; conditions: CEM cells and PHA-stimulated PBL cells, read-out: Ratio IC50
[5] = Selectivity ratio of IC50 for human Jurkat cells to IC50 for human PHA-stimulated PBL cells; assay type: ADME, cell-based; conditions: Jurkat cells and PHA-stimulated PBL cells, read-out: Ratio IC50
[6] = Antitumor activity against mouse BNL 1ME A.7R.1 cells xenografted in Balb/c mouse assessed as reduction in tumor growth at 5 mg/kg, ip QD for 7 days; assay type: functional; set-up: scale not given: the % may be the effect or the level left; conditions: route intraperitoneal
In short: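 Male Balb/c mice, 8 weeks old, given 10^7 syngeneic BNL 1ME A.7R.1 hepatoma cells subcutaneously in the dorsal region in 200 μL PBS. Randomised to groups of five. Dosed intraperitoneally once daily for 7 days at 5 mg/kg in 0.9% NaCl with 5% PEG 400 and 0.5% Tween 80, against vehicle and CA-4P. Tumours measured daily by caliper, V = AB2/2; body weight recorded. Mean ± SEM.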

HeLa [7] = assay: Induction of apoptosis in human HeLa cells assessed as survivin phosphorylation on Thr32 after 24 to 48 hrs by Western Blot analysis; assay type: functional, cell-based
In short: (§2)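 HeLa cells exposed to 10 or 100 nM for 24 or 48 h, washed in ice-cold PBS, lysed on ice 30 min, spun at 15000g at 4 °C. 20 μg protein run on 7.5–15% SDS–PAGE, blotted to PVDF, blocked overnight at 4 °C. Primary antibodies 2 h at room temperature, peroxidase secondary 60 min, ECL detection, β-actin reprobe as loading control.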

[8] = Cytotoxicity against mouse BNL 1ME A.7R.1 cells; assay type: functional, cell-based
HeLa [9] = assay: Induction of apoptosis in human HeLa cells assessed as phosphorylated Mcl-1 at 10 nM after 48 hrs by Western Blot analysis; assay type: functional, cell-based; in short: as §2
HeLa [10] = assay: Induction of apoptosis in human HeLa cells assessed as Bcl-XL phosphorylation at 10 to 100 nM after 24 to 48 hrs by Western Blot analysis; assay type: functional, cell-based; in short: as §2
HeLa [11] = assay: Induction of apoptosis in human HeLa cells assessed as ROS production at 10 to 100 nM after 24 to 48 hrs by HE staining-based flow cytometry relative to control; assay type: functional, cell-based
In short: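 HeLa cells treated 24 or 48 h, then stained with H2-DCFDA or hydroethidine. ROS read by flow cytometry against untreated control. Mean ± SEM of three independent experiments.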

HeLa [12] = assay: Induction of apoptosis in human HeLa cells assessed as early apoptotic cells after 24 to 48 hrs by annexin V-FITC/Propidium iodide staining-based flow cytometry; assay type: functional, cell-based
In short: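 HeLa cells treated 24 or 48 h, then co-labelled with annexin-V–FITC and propidium iodide. Flow cytometry with 488 nm excitation and emission at 525 nm (FITC) and 585 nm (PI); early apoptotic cells counted as annexin-V+/PI−. Mean ± SEM of three independent experiments.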

HeLa [13] = assay: Cell cycle arrest in human HeLa cells assessed as reduction in phosphorylated cdc2 Tyr15 level at 10 to 100 nM after 24 to 48 hrs by Western Blot analysis; assay type: functional, cell-based; in short: as §2
Bos taurus = species on record: Bos taurus; assay: Displacement of [3H]colchicine from bovine brain tubulin at 5 uM after 20 mins by turbidimetric analysis
[14] = Inhibition of bovine brain tubulin polymerization after 20 mins by turbidimetric analysis; set-up: species or system Bos taurus
In short: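 Bovine brain tubulin (10 μM) preincubated with varying compound concentrations in glutamate buffer at 30 °C, chilled to 0 °C, 0.4 mM GTP added, then warmed to 30 °C in a recording spectrophotometer.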

[15] = Cytotoxicity against human A549-T12 cells after 72 hrs by MTT assay; assay type: functional, cell-based; conditions: A549, 72 h
In short: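 Mean ± SE of at least three independent experiments. Resistance ratio = IC50 in resistant line/IC50 in nonresistant line.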

CCRF-CEM = assay: Cytotoxicity against human CEM cells after 72 hrs by MTT assay; assay type: functional, cell-based
In short: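 MTT viability test: 8 × 10^3 cells per well settled 18 h at 37 °C, 5% CO2, then given fresh medium with compound (from 10 mM DMSO stocks, final DMSO ≤0.25%) for 72 h. […] CEMVbl-100 is a vinblastine-selected P-gp line; LoVoDoxo is grown in Ham's F12 with 0.1 μg/mL doxorubicin. Resistance index = resistant IC50/parental IC50.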

PBL = assay: Cytotoxicity against human PHA-stimulated PBL cells after 72 hrs by MTT assay; assay type: cell-based
In short: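 Peripheral blood lymphocytes from healthy donors isolated on a Lymphoprep gradient and rested overnight in RPMI-1640 with 10% FBS. Nonadherent cells at 5 × 10^5 cells/mL, with 2.5 μg/mL PHA for proliferating cultures or without it for resting ones. Compound exposure 72 h, viability by MTT. Mean ± SEM of three experiments.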

HT-29 [16] = assay: Cytotoxicity against human HT-29 cells after 72 hrs by MTT assay; assay type: functional, cell-based; conditions: HT-29, 72 h
MCF7 = assay: Cytotoxicity against human MCF7 cells after 72 hrs by MTT assay; assay type: functional, cell-based; conditions: MCF7, 72 h
Jurkat [17] = assay: Cytotoxicity against human Jurkat cells after 72 hrs by MTT assay; assay type: functional, cell-based
In short: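 Cells plated at 8 × 10^3 per well, 18 h at 37 °C, 5% CO2, then fresh medium with graded compound concentrations (DMSO ≤0.25%) for 72 h. Jurkat, SEM, HL-60 grown in RPMI-1640; A549, HeLa, HT-29, MCF-7 in DMEM; 10% FBS with penicillin/streptomycin. MTT viability read-out; IC50 vs 0.25% DMSO controls; mean ± SE of at least three independent experiments.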

HT-29 [18] = assay: Ratio of Combretastatin A-4 IC50 to compound IC50 for human HT-29 cells; assay type: functional
Jurkat [19] = assay: Ratio of Combretastatin A-4 IC50 to compound IC50 for human Jurkat cells; assay type: functional
HeLa [20] = assay: Ratio of Combretastatin A-4 IC50 to compound IC50 for human HeLa cells; assay type: functional
HeLa [21] = assay: Cell cycle arrest in human HeLa cells assessed as accumulation at G2/M phase at >20 nM after 24 hrs by propidium iodide staining-based flow cytometry; assay type: functional; in short: as §1
Jurkat [22] = assay: Cell cycle arrest in human Jurkat cells assessed as accumulation at G2/M phase at >20 nM after 24 hrs by propidium iodide staining-based flow cytometry; assay type: functional; in short: as §1

In the case of `COC(=O)c1sc2cc(OC)ccc2c1Nc1cc(OC)c(OC)c(OC)c1`, the Activity (HeLa [1]) is reported as “Dose-dependent effect”, the Activity (HT-29 [2]) is reported as “Dose-dependent effect” and the Activity (Jurkat [3]) is reported as “Dose-dependent effect”. The selectivity ratio [4] was 2000, the selectivity ratio [5] was 2000 and the Activity [6] was 68.5%. For the same compound, the Activity (HeLa [7]) was “Active”, the IC50 [8] was 2.1 nM and the Activity (HeLa [9]) was “inactive”. For the same compound, the Activity (HeLa [10]) was “Active”, the Activity (HeLa [11]) was “Active” and the Activity (HeLa [12]) was “Dose-dependent effect”. For the same compound, the Activity (HeLa [13]) was “Active”, the inhibition (Bos taurus) was 98% and the IC50 [14] was 880 nM. For the same compound, the IC50 [15] was 12.6 nM, the IC50 (CCRF-CEM) was 3.2 nM and the IC50 (PBL) was > 10 µM. For the same compound, the IC50 (HT-29 [16]) was 0.9 nM, the IC50 (MCF7) was 0.7 nM and the IC50 (Jurkat [17]) was 1.7 nM. The “Ratio IC50” value (HT-29 [18]) was 2, the “Ratio IC50” value (Jurkat [19]) was 2 and the “Ratio IC50” value (HeLa [20]) was 2. For the same compound, the Activity (HeLa [21]) was >80% and the Activity (Jurkat [22]) was >80%.
